Most compounds without a hit are left out; they make up all but 1.2% or so of the library.
zfTRPN1 agonist = zebrafish TRPN1 channel agonists, primary screen, cell-based, HEK293, calcium fluorescence | activation, % at 3 µM | transient receptor potential cation channel N1 (TRPN1/NompC), Danio rerio | 220,000 tested, 0.18% active | HEK293 zebrafish TRPN1-YFP, Fluo-8 calcium fluorescence; 100% = response to 87 µM carbachol;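 active = activation above its plate's cutoff, the mean activation of test wells on that plate plus 3 SD, cut at about 19% in these data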
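Control set: carbachol 87 µM as high control, DMSO as low control; system: HEK293 stable line with zebrafish TRPN1-YFP; read-out: % activation versus carbachol response; detection: intracellular calcium fluorescence with Fluo-8; doses: single test compound dose, 3 µM nominal, 0.3% DMSO; schedule: dye 1 h 37 °C plus 30 min RT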
CRFBP-R2 agonist = agonists of CRF-BP/CRF-R2 complex, primary screen, cell-based, HEK293, calcium dye fluorescence, uHTS | CRF-binding protein / CRF receptor 2 complex (human) | calcium dye fluorescence (FLIPR); percent of saturating CRF peptide response | activation, % at 13.2 µM | 350,000 tested, 0.46% active;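 active = activation of at least 50%, plus an integration ratio under a set limit after plate pattern correction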
TRPML3 ag = human TRPML3 channel agonists, primary screen, cell-based, HEK293 TRPML3-YFP, Fluo-8 calcium fluorescence, 3 µM. Mucolipin-3 (Homo sapiens), Q8TDD5. AID 1448, 2008. activation, % at 3 µM. 100% = the carbachol control signal. 220,000 tested, 0.29% active;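 active = activation above its plate's cutoff, the mean activation of the plate's test wells plus 3 SD, cut at about 12% in these data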
Target sequence (Q8TDD5 whole entry, looked up): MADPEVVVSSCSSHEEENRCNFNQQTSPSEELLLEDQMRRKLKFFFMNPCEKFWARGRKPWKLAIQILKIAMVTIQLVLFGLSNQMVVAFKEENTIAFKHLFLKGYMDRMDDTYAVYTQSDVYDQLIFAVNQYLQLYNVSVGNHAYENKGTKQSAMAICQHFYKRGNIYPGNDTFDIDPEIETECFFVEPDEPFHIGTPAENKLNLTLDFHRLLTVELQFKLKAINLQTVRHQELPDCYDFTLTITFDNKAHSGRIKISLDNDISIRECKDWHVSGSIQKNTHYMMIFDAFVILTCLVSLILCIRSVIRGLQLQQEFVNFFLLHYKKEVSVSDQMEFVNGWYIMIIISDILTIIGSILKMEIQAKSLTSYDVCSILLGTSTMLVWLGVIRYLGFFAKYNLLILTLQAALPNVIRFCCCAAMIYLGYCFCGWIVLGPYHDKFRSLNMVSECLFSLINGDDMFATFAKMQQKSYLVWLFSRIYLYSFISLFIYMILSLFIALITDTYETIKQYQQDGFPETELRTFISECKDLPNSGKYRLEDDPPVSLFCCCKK
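Material: HEK293 cells stably carrying human TRPML3-YFP; compound dosing: single dose, 3 µM final nominal compound, 0.3% DMSO final; incubation: 1-h 37 °C dye load, 5-s basal, 120-s post-compound reads; technique: Fluo-8 intracellular calcium fluorescence, excitation 470-495 nm, emission 515-575 nm; read-out basis: percent activation from peak-to-basal fluorescence ratio, scaled between DMSO and carbachol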
CRFBP-R2 block = antagonists of CRF-BP/CRF-R2 complex, primary screen, cell-based, HEK293, calcium dye fluorescence, uHTS; 350,000 tested, 0.59% active; CRF-induced calcium fluorescence; inhibition, % at 11.8 µM;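 active = inhibition of the ligand-induced calcium signal above about 50% at the single tested concentration, limit read from the data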
A number is an active result; i = inactive; nt = not tested or not shown.

SMILES	zfTRPN1 agonist	CRFBP-R2 agonist	TRPML3 ag	CRFBP-R2 block
CCOC(=O)C1(C(=O)OCC)CCN(S(=O)(=O)c2ccccc2)CC1	nt	i	nt	69
Cc1cc(C(F)(F)F)nn1CC(=O)NCc1ccco1	i	i	i	i
Fc1ccc(OCCCCCn2ccnc2)cc1	nt	i	nt	55
COCCn1c(SCC(=O)Nc2cccc(C(=O)OC)c2)nc2ccccc2c1=O	i	i	i	70.8
O=C(Nc1ccccc1)Nc1ccc(Cl)c([N+](=O)[O-])c1	i	i	i	i
N#C/C(=C\c1cccnc1)C(=O)Nc1ccccc1[N+](=O)[O-]	nt	i	nt	i
COc1cc(/C=C(\C#N)C(=O)NCCc2ccccc2)cc(OC)c1O	i	67	i	i
Cc1ccc(-c2noc(CN3CCC(C(N)=O)CC3)n2)cc1	i	50.7	i	i
Cc1cc(C)cc(NC(=O)c2ccc(N3C(=O)C4CCCCC4C3=O)cc2)c1 (stereo not given)	nt	i	nt	75.3
CC(C)CSC1=NSC2=NC(=O)/C(=C\c3cccs3)C(=N)N12	i	70.4	i	74.9
O=C1CSC(c2ccccc2F)N1c1cc(Cl)ccc1O (stereo not given)	i	i	i	53
Cc1ccc(O)c(Nc2ncnc3ccc([N+](=O)[O-])cc23)c1	nt	i	nt	i
Cc1nnc(NC(=O)CSc2nnc(Cc3ccccc3)n2-c2ccccc2)s1	i	i	i	80.7
CCN(CCO)Cc1csc2cccc(Br)c12	i	i	i	83
OCCC1CN(Cc2ccc3ncccc3c2)CCN1Cc1ccccc1 (stereo not given)	i	i	i	i
Cc1[nH]c2ccccc2c1/C=N/Nc1ccc([N+](=O)[O-])cc1	i	121.4	i	i
O=C(NC(C(=O)N/N=C/c1c2ccccc2cc2ccccc12)c1n[nH]c(=O)c2ccccc12)c1ccccc1 (stereo not given)	i	i	i	i
COc1cc(C(=O)NC2Cc3ccccc3C2)ccc1OC1CCN(C(C)=O)CC1	nt	i	nt	i
CCOc1ccc(CCNC(=O)c2cccc(NC3=NC4CS(=O)(=O)CC4S3)c2)cc1OCC (stereo not given)	nt	i	nt	50
CCC1(C)Cc2ccccc2-c2c1c(=O)n(-c1ccc(C)cc1)c1nnnn21 (stereo not given)	i	i	i	i
COc1ccc(CNc2ccccc2SC)cc1OC	i	i	i	i
CCc1nnc(NC(=O)CSc2nnc(Cc3ccccc3)n2-c2ccccc2)s1	i	i	i	i
CCOC(=O)CC1C(=O)NCCN1c1nc2ccc(C)cn2c(=O)c1/C=C1\SC(=S)N(CC(C)C)C1=O (stereo not given)	31.8	189.1	i	i
Cc1cc(/C=C2/C(=O)N(C)C(=S)N2C)ccc1N1CCCC1	i	80.8	i	i
O=C(O)c1ccccc1NC(=S)NC(=O)c1sc2ccccc2c1Cl	i	i	i	i
SMILES	zfTRPN1 agonist	CRFBP-R2 agonist	TRPML3 ag	CRFBP-R2 block
Cc1nn(-c2ccccc2)c(N)c1Sc1ccc([N+](=O)[O-])cc1	i	i	i	57.6
C=CCNC(=O)CSc1nnc(-c2cccc(S(=O)(=O)N3CCOCC3)c2)o1	nt	i	nt	i
O=C(O)c1cccc2cccc(-c3c4ccc(=O)c(O)c-4oc4c(O)c(O)ccc34)c12	nt	i	nt	51.2
CN(Cc1ccc(F)cc1)C(=O)C(c1ccccc1)c1ccccc1	nt	i	nt	i
COc1ccc(S(=O)(=O)N2CCCCCC2)cc1C(=O)N(C)Cc1c(F)cccc1Cl	nt	i	nt	i
CCc1c(C)nc(SCC(=O)N2CCN(c3ccccc3OC)CC2)[nH]c1=O	i	i	i	58
c1ccc(-c2nnc(SCc3nnc(-c4cccs4)o3)o2)cc1	i	i	i	i
O=[N+]([O-])c1cccc(-c2nc(-c3ccccn3)no2)c1	i	i	i	59.4
Cc1cc(/C=C2\NC(=S)N(C)C2=O)ccc1N1CCCC1	31.8	282.6	12.1	i
N#Cc1ccsc1NC(=O)c1ccc2ncsc2c1	nt	i	nt	i
Cc1cc(C)c(C(N)=O)c(Nc2cccc(Cl)c2C)n1	i	i	i	i
CCOc1ccc(C(C)NC(=S)NCc2ccc(Cl)cc2)cc1 (stereo not given)	i	95.3	i	i
O=C(O)c1cc(Cl)ccc1-c1ccc(/C=C/c2cc(C(F)(F)F)[nH]c(=O)n2)o1	29.1	204.8	13.0	i
COCCOC(=O)/C(=C/c1ccc(OC(=O)c2ccccc2)cc1)C(C)=O	i	57.2	i	i
O=C(O)c1ccccc1-c1ccc(/C=C/c2cc(C(F)(F)F)[nH]c(=O)n2)o1	81.2	169.5	28.1	i
CC(C)(C)OC(=O)N[C@@H](Cc1ccccc1)C(=O)N1CCC(C(=O)NCC(=O)O)CC1	nt	i	nt	i
CC(C)OC(=O)c1c2c(n3ccccc13)C(=O)c1ccccc1C2=O	i	181.6	i	i
C=CCOc1cccc(CNc2ccc3[nH]c(=O)[nH]c3c2)c1	i	i	i	91
COC(=O)c1sccc1S(=O)(=O)NC(C)c1cnn(-c2ccc(OC)cc2)c1C (stereo not given)	nt	i	nt	i
CCS(=O)(=O)c1nc(S(=O)(=O)c2ccc(C)cc2)c(N2CCOCC2)s1	nt	i	nt	i
CC(c1ccccc1C(O)(c1ccccc1)c1ccccc1)N(C)C (stereo not given)	22	93	15	i
N#C/C(=C\c1coc2ccc(O)cc2c1=O)C(=O)Nc1nc2ccccc2s1	222.4	235.4	63.6	i
CCOC(=O)c1c(C)n(OCc2ccccc2)c2ccc3nonc3c12	i	i	i	53
CCOC(=O)C1CCCN(S(=O)(=O)c2ccccc2)C1 (stereo not given)	i	i	i	78
CCCOc1ccc(C(=O)NNC(=S)NC(=O)c2cccs2)cc1	nt	113	nt	i
SMILES	zfTRPN1 agonist	CRFBP-R2 agonist	TRPML3 ag	CRFBP-R2 block
CCC1CCCCN1C(=O)Cn1c(C(=O)OC)cc2ccsc21 (stereo not given)	i	i	i	i
Cc1nn(C)c(N)c1[N+](=O)[O-]	i	i	i	i
Cc1cc(C)cc(N2C(=O)CN(Cc3sccc3C)C2=S)c1	i	i	i	i
O=c1nc(/C=C/c2ccc(-c3ccc(F)cc3)o2)cc(C(F)(F)F)[nH]1	i	nt	i	nt
CC(C)Cn1c(SCC(=O)N2CCc3ccccc3C2)nc2cc(Cl)ccc2c1=O	i	i	i	118
COc1cc(/C=C2\Oc3cc(O)ccc3C2=O)ccc1O	nt	71.4	nt	i

Screens from PubChem BioAssay.
